Several values for one entry are separate records, joined by “and”; a condition that tells them apart may be missing. Equal entries are not always repeated.
What was measured:
Type in all cases: toxicity, cell-based
HEK-293T [1] = assay: Multiplex assay against HEK293T; details: human;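 for Population Tubulin-Different-Phenotype (%): share of the cells with healthy nuclei that show this phenotype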
Summary of the method: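 Live cells were stained at seeding with Hoechst33342, BioTracker Green Microtubule Cytoskeleton Dye, MitoTracker Red and Annexin V Alexa Fluor 680, then imaged on a CQ1 microscope at 37°C and 5% CO2 after compound addition. CellPathfinder machine-learning gating split cells into Hoechst high-intensity objects or normal cells. Normal cells were split into healthy, pyknosed or fragmented nuclei, and pyknosed cells into mitotic or apoptotic. Tubulin, mitochondrial-mass and membrane-permeability phenotypes are per cents of healthy-nucleus cells.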

HEK-293T [2] = assay: Incucyte cell viability with HEK293T; details: human, 10 µM, compound concentration 10 uM; note: filed as whole numbers so only -1 and 0 and 1 occur
Fibroblast = assay: Incucyte cell viability with human fibroblast; details: 10 µM, compound concentration 10 uM; note: filed as whole numbers so only -1 and 0 and 1 occur
[3] = 12 h, 1 µM, compound concentration 1 uM, replicate 1
[4] = 12 h, 1 µM, compound concentration 1 uM, replicate 2
[5] = 12 h, 10 µM, compound concentration 10 uM, replicate 1
[6] = 12 h, 10 µM, compound concentration 10 uM, replicate 2
[7] = 24 h, 1 µM, compound concentration 1 uM, replicate 1
[8] = 24 h, 1 µM, compound concentration 1 uM, replicate 2
[9] = 24 h, 10 µM, compound concentration 10 uM, replicate 1
[10] = 24 h, 10 µM, compound concentration 10 uM, replicate 2
[11] = 48 h, 1 µM, compound concentration 1 uM, replicate 1
[12] = 48 h, 1 µM, compound concentration 1 uM, replicate 2
[13] = 48 h, 10 µM, compound concentration 10 uM, replicate 1
[14] = 48 h, 10 µM, compound concentration 10 uM, replicate 2
[15] = 0 h, replicate number 1, timepoint 0 hours
[16] = 6 h, replicate number 1, timepoint 6 hours
[17] = 12 h, replicate number 1, timepoint 12 hours
[18] = 18 h, replicate number 1, timepoint 18 hours
[19] = 24 h, replicate number 1, timepoint 24 hours

CS(=O)(=O)N1CCCC(NC(=O)[C@H](CCC2CCCCC2)NC(=O)c2ccc(CNC(=O)c3cnc4ccccn34)cc2)C1 (some centres undefined) [SR-302]
Population Apoptotic (%) (HEK-293T [1]; [3]): 40% [middle of 4 runs]
Population Fragmented Nuclei (%) (HEK-293T [1]; [3]): 13% [middle of 4 runs]
Population Hoechst High Intensity Objects (%) (HEK-293T [1]; [3]): 14% [middle of 4 runs]
Population Membrane Permeable-Phenotype (%) (HEK-293T [1]; [3]): 3% and 2%
Population Mitotic Cells (%) (HEK-293T [1]; [3]): 65% [middle of 4 runs]
Population Normal (%) (HEK-293T [1]; [3]): 86% and 85% and 81%
Total Cell Count (HEK-293T [1]; [3]): 519 [middle of 4 runs]
Population Apoptotic (%) (HEK-293T [1]; [4]): 17% [middle of 4 runs]
Population Fragmented Nuclei (%) (HEK-293T [1]; [4]): 8% and 5%
Population Healthy Nuclei (%) (HEK-293T [1]; [4]): 48% [middle of 4 runs]
Population Hoechst High Intensity Objects (%) (HEK-293T [1]; [4]): 6% and 3% and 2%
Population Mitotic Cells (%) (HEK-293T [1]; [4]): 88% [middle of 4 runs]
Population Normal (%) (HEK-293T [1]; [4]): 93% and 96% and 97%
Population Apoptotic (%) (HEK-293T [1]; [5]): 65% [middle of 4 runs]
Population Fragmented Nuclei (%) (HEK-293T [1]; [5]): 13% and 12% and 16%
Population Hoechst High Intensity Objects (%) (HEK-293T [1]; [5]): 16% [middle of 4 runs]
Population Membrane Permeable-Phenotype (%) (HEK-293T [1]; [5]): 7% and 4% and 3%
Population Mitotic Cells (%) (HEK-293T [1]; [5]): 35% [middle of 4 runs]
Population Normal (%) (HEK-293T [1]; [5]): 85% and 83% and 77% and 86%
Total Cell Count (HEK-293T [1]; [5]): 331 [middle of 4 runs]
Population Healthy Nuclei (%) (HEK-293T [1]; [6]): 30% and 36% and 87%
Population Membrane Permeable-Phenotype (%) (HEK-293T [1]; [6]): 12% and 8%
Population Mitotic Cells (%) (HEK-293T [1]; [6]): 52% [middle of 4 runs]
Population Normal (%) (HEK-293T [1]; [6]): 95% and 90% and 94% and 97%
Population Tubulin-Different-Phenotype (%) (HEK-293T [1]; [6]): 93% [middle of 4 runs]
Population Apoptotic (%) (HEK-293T [1]; [7]): 52% [middle of 4 runs]
Population Fragmented Nuclei (%) (HEK-293T [1]; [7]): 13% [middle of 4 runs]
Population Hoechst High Intensity Objects (%) (HEK-293T [1]; [7]): 15% and 14% and 24%
Population Membrane Permeable-Phenotype (%) (HEK-293T [1]; [7]): 4% and 3% and 2%
Population Mitotic Cells (%) (HEK-293T [1]; [7]): 64% [middle of 4 runs]
Population Normal (%) (HEK-293T [1]; [7]): 84% and 85% and 75%
Population Healthy Nuclei (%) (HEK-293T [1]; [8]): 65% [middle of 4 runs]
Population Membrane Permeable-Phenotype (%) (HEK-293T [1]; [8]): 11% and 7% and 5%
Population Mitotic Cells (%) (HEK-293T [1]; [8]): 76% and 75% and 93%
Population Normal (%) (HEK-293T [1]; [8]): 95% and 97% and 96% and 98%
Population Apoptotic (%) (HEK-293T [1]; [9]): 63% and 66% and 26%
Population Fragmented Nuclei (%) (HEK-293T [1]; [9]): 18% [middle of 4 runs]
Population Hoechst High Intensity Objects (%) (HEK-293T [1]; [9]): 17% [middle of 4 runs]
Population Mitotic Cells (%) (HEK-293T [1]; [9]): 36% and 33% and 73%
Population Normal (%) (HEK-293T [1]; [9]): 82% and 84% and 81% and 89%
Total Cell Count (HEK-293T [1]; [9]): 335 [middle of 4 runs]
Population Fragmented Nuclei (%) (HEK-293T [1]; [10]): 3% and 6%
Population Healthy Nuclei (%) (HEK-293T [1]; [10]): 44% and 77% and 50%
Population Membrane Permeable-Phenotype (%) (HEK-293T [1]; [10]): 13% and 6% and 5%
Population Mitotic Cells (%) (HEK-293T [1]; [10]): 94% and 46% and 37%
Population Normal (%) (HEK-293T [1]; [10]): 98% and 97% and 91% and 95%
Population Tubulin-Different-Phenotype (%) (HEK-293T [1]; [10]): 56% and 88% and 94%
Population Apoptotic (%) (HEK-293T [1]; [11]): 46% and 31% and 58%
Population Fragmented Nuclei (%) (HEK-293T [1]; [11]): 25% and 16% and 23%
Population Healthy Nuclei (%) (HEK-293T [1]; [11]): 24% and 43% and 23%
Population Hoechst High Intensity Objects (%) (HEK-293T [1]; [11]): 11% and 24%
Population Membrane Permeable-Phenotype (%) (HEK-293T [1]; [11]): 1% and 0%
Population Mitochondria Different-Phenotype (%) (HEK-293T [1]; [11]): 42% and 44% and 58%
Population Mitotic Cells (%) (HEK-293T [1]; [11]): 53% and 68% and 41%
Population Normal (%) (HEK-293T [1]; [11]): 88% and 76%
Population Pyknosed Nuclei (%) (HEK-293T [1]; [11]): 49% and 40% and 53%
Population Tubulin-Different-Phenotype (%) (HEK-293T [1]; [11]): 18% and 29% and 41%
Total Cell Count (HEK-293T [1]; [11]): 293 and 638 and 325
Population Apoptotic (%) (HEK-293T [1]; [12]): 30% and 16% and 25%
Population Fragmented Nuclei (%) (HEK-293T [1]; [12]): 5% and 6% and 7%
Population Healthy Nuclei (%) (HEK-293T [1]; [12]): 81% and 84% and 82%
Population Hoechst High Intensity Objects (%) (HEK-293T [1]; [12]): 5% and 4%
Population Membrane Permeable-Phenotype (%) (HEK-293T [1]; [12]): 3%
Population Mitochondria Different-Phenotype (%) (HEK-293T [1]; [12]): 9% and 8% and 10%
Population Mitotic Cells (%) (HEK-293T [1]; [12]): 69% and 83% and 74%
Population Normal (%) (HEK-293T [1]; [12]): 94% and 95%
Population Pyknosed Nuclei (%) (HEK-293T [1]; [12]): 12% and 9% and 10%
Population Tubulin-Different-Phenotype (%) (HEK-293T [1]; [12]): 16% and 27%
Total Cell Count (HEK-293T [1]; [12]): 344 and 689 and 583
Population Apoptotic (%) (HEK-293T [1]; [13]): 64% and 65% and 62%
Population Fragmented Nuclei (%) (HEK-293T [1]; [13]): 23% and 21% and 33%
Population Healthy Nuclei (%) (HEK-293T [1]; [13]): 18% and 20% and 19%
Population Hoechst High Intensity Objects (%) (HEK-293T [1]; [13]): 22% and 18%
Population Membrane Permeable-Phenotype (%) (HEK-293T [1]; [13]): 3% and 0%
Population Mitochondria Different-Phenotype (%) (HEK-293T [1]; [13]): 90% and 100% and 97%
Population Mitotic Cells (%) (HEK-293T [1]; [13]): 35% and 34% and 37%
Population Normal (%) (HEK-293T [1]; [13]): 77% and 81%
Population Pyknosed Nuclei (%) (HEK-293T [1]; [13]): 58% and 57% and 47%
Population Tubulin-Different-Phenotype (%) (HEK-293T [1]; [13]): 96% and 95%
Total Cell Count (HEK-293T [1]; [13]): 360 and 347 and 256
Population Apoptotic (%) (HEK-293T [1]; [14]): 61% and 73% and 52%
Population Fragmented Nuclei (%) (HEK-293T [1]; [14]): 4% and 5% and 8%
Population Healthy Nuclei (%) (HEK-293T [1]; [14]): 69% and 75% and 71%
Population Membrane Permeable-Phenotype (%) (HEK-293T [1]; [14]): 1%
Population Mitochondria Different-Phenotype (%) (HEK-293T [1]; [14]): 89% and 83%
Population Mitotic Cells (%) (HEK-293T [1]; [14]): 38% and 26% and 47%
Population Normal (%) (HEK-293T [1]; [14]): 97% and 95% and 92%
Population Pyknosed Nuclei (%) (HEK-293T [1]; [14]): 26% and 19%
Total Cell Count (HEK-293T [1]; [14]): 310 and 372 and 210
Growth Rate (HEK-293T [2]; [15]): 0
Growth Rate (HEK-293T [2]; [16]): 0
Growth Rate (HEK-293T [2]; [17]): 0
Growth Rate (HEK-293T [2]; [18]): 0
Growth Rate (HEK-293T [2]; [19]): 0
Growth Rate (Fibroblast; [15]): 0
Growth Rate (Fibroblast; [16]): 1
Growth Rate (Fibroblast; [17]): 0
Growth Rate (Fibroblast; [18]): 0
Growth Rate (Fibroblast; [19]): 0
